Measured values from ChEMBL document CHEMBL4673298, “Exploration of Structure-Activity Relationship of Aromatic Aldehydes Bearing Pyridinylmethoxy-Methyl Esters as Novel Antisickling Agents” (J Med Chem, 2020).
Activity calls are given as the source filed them. The calls are words filed in the database; no cut-off is given here.

Tests used:
[1] = system: Red blood cell; assay: Binding affinity to Hemoglobin in sickle cell RBCs from blood isolated from patient with homozygous SS assessed as increase in Hb affinity shift for oxygen at 0.5 mM under hypoxic conditions incubated for 2 hrs by oxygen equilibrium curve study; type: tissue-based; settings: Homo sapiens
Procedure, shortened: (§1)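 SS blood, hematocrit 20%, incubated under air with compound (0.5, 1, 2 mM) at 37 °C for 1 h, then hypoxic (2.5% O2/97.5% N2) at 37 °C for 2 h. Cells are washed in PBS and hemolyzed hypotonically. Lysate in 0.1 M potassium phosphate pH 7.0 is run by Hemox analysis for P50. ΔP50 is given as percent of DMSO control. Three biological replicates, mean ± SD.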

[2] = system: Red blood cell; assay: Binding affinity to Hemoglobin in sickle cell RBCs from blood isolated from patient with homozygous SS assessed as increase in Hb affinity shift for oxygen at 2 mM under hypoxic conditions incubated for 2 hrs by oxygen equilibrium curve study; type: tissue-based; settings: Homo sapiens; procedure, shortened: as §1
[3] = system: Erythrocyte; assay: Inhibition of sickling in sickle cell RBCs from blood isolated from patient with homozygous SS under hypoxic conditions incubated for 2 hrs; type: functional, tissue-based; settings: Homo sapiens
Procedure, shortened: (§2)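 SS blood, hematocrit 20%, preincubated under air with compound (0.5, 1, 2 mM) for 1 h at 37 °C, then 2 h hypoxia (2.5% O2/97.5% N2) at 37 °C. Aliquots are fixed in 2% glutaraldehyde without air exposure. Cell morphology is scored from bright-field images at 40×. Three biological replicates, mean ± SD.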

[4] = system: Red blood cell; assay: Binding affinity to Hemoglobin in sickle cell RBCs from blood isolated from patient with homozygous SS assessed as increase in Hb affinity shift for oxygen at 1 mM under hypoxic conditions incubated for 2 hrs by oxygen equilibrium curve study; type: tissue-based; settings: Homo sapiens; procedure, shortened: as §1
[5] = system: Red blood cell; assay: Binding affinity to Hemoglobin in sickle cell RBCs from blood isolated from patient with homozygous SS assessed as increase in hemoglobin modification at 0.5 mM under hypoxic conditions incubated for 2 hrs […]; type: tissue-based; settings: Homo sapiens
Procedure, shortened: (§3)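 SS blood, hematocrit 20%, incubated under air with compound (0.5, 1, 2 mM) at 37 °C for 1 h, then hypoxic (2.5% O2/97.5% N2) at 37 °C for 2 h. Cells are washed and hemolyzed. Lysate is run on weak cation-exchange HPLC to quantify Hb adduct (modified Hb). Three biological replicates, mean ± SD.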

[6] = Inhibition of sickling in sickle cell RBCs from blood isolated from patient with homozygous SS at 2 mM under hypoxic conditions incubated for 2 hrs; type: functional; settings: Homo sapiens, Erythrocyte; procedure, shortened: as §2
[7] = species on record: Homo sapiens; assay: Binding affinity to Hemoglobin in normal human whole blood assessed as increase in Hb affinity for oxygen at 2 mM by oxygen equilibrium curve study; type: tissue-based
Procedure, shortened: (§4)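 Normal human whole blood, hematocrit 30%, incubated with or without compound in DMSO (0.5, 1.0 or 2.0 mM; 2 mM for the time course) at 37 °C. The blood is tonometered about 7 min at 37 °C against gas with 0.804, 2.935 and 5.528% O2 (6, 20, 40 mmHg). sO2 and pO2 are read on a blood gas analyzer. ΔP50% is taken relative to no compound. Time course sampled at 1, 2, 4, 8, 12, 24 h.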

[8] = Inhibition of sickling in sickle cell RBCs from blood isolated from patient with homozygous SS at 1 mM under hypoxic conditions incubated for 2 hrs; type: functional; settings: Homo sapiens, Erythrocyte; procedure, shortened: as §2
[9] = system: Red blood cell; assay: Binding affinity to Hemoglobin in sickle cell RBCs from blood isolated from patient with homozygous SS assessed as increase in hemoglobin modification at 2 mM under hypoxic conditions incubated for 2 hrs […]; type: tissue-based; settings: Homo sapiens; procedure, shortened: as §3
[10] = species on record: Homo sapiens; assay: Binding affinity to Hemoglobin in normal human whole blood assessed as increase in Hb affinity for oxygen incubated for 1.5 hrs by oxygen equilibrium curve study; type: tissue-based; procedure, shortened: as §4
[11] = system: Red blood cell; assay: Binding affinity to Hemoglobin in sickle cell RBCs from blood isolated from patient with homozygous SS assessed as increase in hemoglobin modification under hypoxic conditions incubated for 2 hrs […]; type: tissue-based; settings: Homo sapiens; procedure, shortened: as §3
[12] = system: Red blood cell; assay: Binding affinity to Hemoglobin in sickle cell RBCs from blood isolated from patient with homozygous SS assessed as increase in hemoglobin modification at 1 mM under hypoxic conditions incubated for 2 hrs […]; type: tissue-based; settings: Homo sapiens; procedure, shortened: as §3
[13] = system: Red blood cell; assay: Binding affinity to Hemoglobin in sickle cell RBCs from blood isolated from patient with homozygous SS assessed as increase in Hb affinity for oxygen under hypoxic conditions incubated for 2 hrs by oxygen equilibrium curve study; type: tissue-based; settings: Homo sapiens; procedure, shortened: as §1
[14] = Inhibition of sickling in sickle cell RBCs from blood isolated from patient with homozygous SS at 0.5 mM under hypoxic conditions incubated for 2 hrs; type: functional; settings: Homo sapiens, Erythrocyte; procedure, shortened: as §2
[15] = Induction of in-vivo modification of intracellular hemoglobin in C57BL/6 mouse at 150 mg/kg, ip dosed as single administration measured after 6 hrs by cation-exchange HPLC analysis
[16] = Stability in human whole blood assessed as parent compound level at 0.5 mM incubated for 24 hrs by reversed-phase HPLC analysis; type: ADME, tissue-based; settings: read-out: Stabilty
Procedure, shortened: (§5)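 Normal whole blood, hematocrit 30%, incubated with or without compound at 0.5 or 1 mM at 37 °C. Aliquots taken at 0, 4, 8, 24 h are deproteinized with 0.1 M formic acid in acetonitrile at 60–65 °C for 30 min, centrifuged and filtered. Reversed-phase C18 HPLC uses a 0.1% formic acid water/acetonitrile gradient, detection at 261 nm. Parent and carboxylic acid analogue are quantified; the acid serves as reference.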

[17] = system: Mus musculus; assay: Induction of in-vivo modification of intracellular hemoglobin in C57BL/6 mouse at 150 mg/kg, ip dosed as single administration measured after 1 to 6 hrs by cation-exchange HPLC analysis; type: functional, organism-based; settings: time 1-6 hrs, TDE = time-dependent effect
Procedure, shortened: (§6)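 C57BL/6 mice (3 male, 3 female) receive a single intraperitoneal dose of 150 mg/kg. Blood is drawn by submandibular bleeding before dosing and at 1, 3 and 6 h, then hemolyzed. Hb modification and Hb-O2 affinity shift are measured; n = 6.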

[18] = Induction of in-vivo hemoglobin-O2 affinity shifts in C57BL/6 mouse at 150 mg/kg, ip dosed as single administration measured after 6 hrs by oxygen equilibrium curve study; type: functional; procedure, shortened: as §6
[19] = system: Mus musculus; assay: Induction of in-vivo hemoglobin-O2 affinity shifts in C57BL/6 mouse at 150 mg/kg, ip dosed as single administration measured after 3 to 6 hrs by oxygen equilibrium curve study; type: functional, organism-based; settings: time 3-6 hrs, TDE = time-dependent effect; procedure, shortened: as §6
[20] = Drug metabolism in human whole blood assessed as carboxylic acid analogue formation at 0.5 to 1 mM incubated up to 24 hrs by reversed-phase HPLC analysis; type: ADME, tissue-based; settings: 1000 µM, dose 0.5-1 mM; procedure, shortened: as §5
[21] = Stability in human whole blood assessed as parent compound level at 1 mM incubated for 24 hrs by reversed-phase HPLC analysis; type: ADME, tissue-based; settings: read-out: Stabilty; procedure, shortened: as §5

Row | Structure (SMILES) | Activity [1] [%] | Activity [2] [%] | inhibition [3] | Activity [4] [%] | Activity [5] [%] | inhibition at 2000 µM [6] [%] | Activity ([7]; TDE = time-dependent effect) | inhibition at 1000 µM [8] [%] | Activity [9] [%] | Activity [10] | Activity [11] | Activity [12] [%] | Activity [13] | inhibition at 500 µM [14] [%] | Activity [7] | further results
1 | COC(=O)c1cccnc1COc1ccc(OC)cc1C=O | 5.9 | 21.3 | Dose-dependent effect | 12.8 | 32.1 | 99 | Tde | 71.7 | 67.5 | Dose-dependent effect | Dose-dependent effect | 49.9 | Dose-dependent effect | 41.8 | – | –
2 | COC(=O)c1ncccc1COc1ccc(OC)cc1C=O | 4.4 | 25.4 | Dose-dependent effect | 13.9 | 30.2 | 99.1 | – | 97.7 | 79.2 | inactive | Dose-dependent effect | 62.3 | Dose-dependent effect | 37.6 | inactive | –
3 | COC(=O)c1ccc(COc2ccc(OC)cc2C=O)nc1 | – | – | – | – | – | – | – | – | – | inactive | – | – | – | – | inactive | –
4 | COC(=O)c1ccc(COc2cccc(O)c2C=O)cn1 | 16.3 | 60.1 | Dose-dependent effect | 44.2 | 47.8 | 98.9 | Tde | 90.7 | 100 | Dose-dependent effect | Dose-dependent effect | 92.5 | Dose-dependent effect | 39.5 | – | –
5 | COC(=O)c1ncccc1COc1cccc(O)c1C=O | – | – | Dose-dependent effect | – | – | > 90 | – | – | – | inactive | Dose-dependent effect | – | Dose-dependent effect | – | inactive | –
6 | COC(=O)c1cccc(COc2cccc(O)c2C=O)n1 | 5.4 | 48.6 | Dose-dependent effect | 29.2 | 29.2 | 93.2 | – | 54.2 | 100 | inactive | Dose-dependent effect | 81.1 | Dose-dependent effect | 7.6 | inactive | Activity [15]: 9.6%; remaining at 24 h, 500 µM [16]: 89%; Activity [17]: Tde; Activity [18]: 5.5%; Activity [19]: Tde; Drug metabolism [20]: Metabolite_Detected; remaining at 24 h, 1000 µM [21]: 83%
7 | COC(=O)c1cncc(COc2ccc(OC)cc2C=O)c1 | – | – | Dose-dependent effect | – | – | > 90 | Tde | – | < 100 | Dose-dependent effect | Dose-dependent effect | 60 | Dose-dependent effect | – | – | –
